Laboratory results: ChEMBL document CHEMBL4330143, “Maximizing ER-α Degradation Maximizes Activity in a Tamoxifen-Resistant Breast Cancer Model: Identification of GDC-0927” (ACS Med Chem Lett, 2019)
Activity calls are given as the source filed them. The rule behind the calls is not given here.

Assays:
[1] = test system: MCF7; experiment: Antiproliferative activity against human MCF7 cells after 5 days by CellTiter-Glo assay; details: MCF7, 120 h
[2] = Cmax in nude mouse xenografted with tamoxifen-resistant human MCF7 cells at 100 mg/kg, po daily for 28 days measured on day 28 post last dose; assay type: ADME, organism-based; parameters: dose 100 mg/kg, route oral; details: in vivo
Method in brief: (§1)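 Tamoxifen-resistant MCF-7 xenograft mice carrying subcutaneous 0.72 mg estradiol pellets. Plasma pharmacokinetics sampled on day 28 of the study, at take-down.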

[3] = Genotoxicity in Salmonella typhimurium TA100 by Ames test; assay type: toxicity; details: salmonella enterica subsp. enterica serovar […]
[4] = target: T1, Progesterone receptor (Homo sapiens) (UniProt P06401); experiment: Antagonist activity at PR-A (unknown origin) by transcriptional reporter assay
T1 sequence (whole entry): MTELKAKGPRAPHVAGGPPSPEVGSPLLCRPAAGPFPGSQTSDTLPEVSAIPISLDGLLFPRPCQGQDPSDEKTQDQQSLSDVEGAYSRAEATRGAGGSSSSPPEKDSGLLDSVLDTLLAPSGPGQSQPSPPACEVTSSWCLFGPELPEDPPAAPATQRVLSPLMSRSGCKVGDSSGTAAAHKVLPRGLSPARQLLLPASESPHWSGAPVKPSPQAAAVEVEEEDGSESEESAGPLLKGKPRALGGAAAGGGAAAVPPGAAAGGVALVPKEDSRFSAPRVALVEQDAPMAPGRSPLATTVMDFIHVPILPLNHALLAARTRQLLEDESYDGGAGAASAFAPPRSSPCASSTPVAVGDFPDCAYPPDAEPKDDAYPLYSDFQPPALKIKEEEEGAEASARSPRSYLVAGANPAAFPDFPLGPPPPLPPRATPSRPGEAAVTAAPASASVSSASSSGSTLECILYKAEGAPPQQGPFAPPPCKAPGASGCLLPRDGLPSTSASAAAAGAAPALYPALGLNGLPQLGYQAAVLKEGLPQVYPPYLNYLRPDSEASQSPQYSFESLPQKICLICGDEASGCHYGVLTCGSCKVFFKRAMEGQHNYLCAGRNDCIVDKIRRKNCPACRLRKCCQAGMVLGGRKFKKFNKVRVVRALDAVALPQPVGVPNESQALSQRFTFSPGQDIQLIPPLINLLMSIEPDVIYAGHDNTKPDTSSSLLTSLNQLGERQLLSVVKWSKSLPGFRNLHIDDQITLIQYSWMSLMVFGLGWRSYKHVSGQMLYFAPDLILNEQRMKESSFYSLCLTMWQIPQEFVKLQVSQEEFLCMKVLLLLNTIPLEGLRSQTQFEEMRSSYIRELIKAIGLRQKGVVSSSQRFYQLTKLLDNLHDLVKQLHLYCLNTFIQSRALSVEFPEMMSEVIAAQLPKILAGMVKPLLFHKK

[5] = test system: MCF7; experiment: Antitumor activity against tamoxifen-resistant human MCF7 cells xenografted in nude mouse at 100 mg/kg, po daily for 28 days; assay type: functional, organism-based
Method in brief: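 Tamoxifen-resistant MCF-7 tumours grown subcutaneously in mice, with estradiol supplied from subcutaneous 0.72 mg estradiol pellets.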

[6] = target: Cytochrome P450 2C19 (Homo sapiens, UniProt P33261); experiment: Competitive inhibition of CYP2C19 (unknown origin); assay type: ADME
[7] = target: T2, Glucocorticoid receptor (Homo sapiens) (UniProt P04150); experiment: Agonist activity at GR (unknown origin) by transcriptional reporter assay
T2 sequence (whole entry): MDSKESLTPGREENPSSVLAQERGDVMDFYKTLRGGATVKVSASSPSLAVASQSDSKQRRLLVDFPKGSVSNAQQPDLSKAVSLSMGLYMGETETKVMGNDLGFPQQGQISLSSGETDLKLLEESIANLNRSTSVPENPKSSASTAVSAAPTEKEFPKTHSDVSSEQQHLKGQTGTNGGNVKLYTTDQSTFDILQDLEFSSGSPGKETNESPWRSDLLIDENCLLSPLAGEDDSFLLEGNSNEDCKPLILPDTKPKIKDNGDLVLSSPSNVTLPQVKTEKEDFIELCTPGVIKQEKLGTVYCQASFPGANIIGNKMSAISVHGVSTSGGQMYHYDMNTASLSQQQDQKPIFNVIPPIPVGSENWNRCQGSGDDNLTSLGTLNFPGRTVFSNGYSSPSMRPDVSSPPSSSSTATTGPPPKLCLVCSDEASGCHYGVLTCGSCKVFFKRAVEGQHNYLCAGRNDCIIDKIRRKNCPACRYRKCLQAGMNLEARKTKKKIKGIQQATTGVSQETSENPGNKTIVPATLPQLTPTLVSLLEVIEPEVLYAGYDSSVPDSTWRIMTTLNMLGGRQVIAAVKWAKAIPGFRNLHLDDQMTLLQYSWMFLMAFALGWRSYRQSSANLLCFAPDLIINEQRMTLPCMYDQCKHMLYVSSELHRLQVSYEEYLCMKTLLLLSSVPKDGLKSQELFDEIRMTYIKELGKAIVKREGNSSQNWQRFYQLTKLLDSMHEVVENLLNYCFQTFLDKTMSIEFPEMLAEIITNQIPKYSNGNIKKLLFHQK

[8] = AUC (0 to 24 hrs) in nude mouse xenografted with tamoxifen-resistant human MCF7 cells at 100 mg/kg, po daily for 28 days measured on day 28 post last dose; assay type: ADME, organism-based; parameters: time < 24 hr, dose 100 mg/kg, route oral; details: in vivo; method in brief: as §1
[9] = target: Cytochrome P450 2C9 (Homo sapiens, UniProt P11712); experiment: Inhibition of CYP2C9 (unknown origin); assay type: ADME
[10] = target: T2, Glucocorticoid receptor (Homo sapiens); experiment: Antagonist activity at GR (unknown origin) by transcriptional reporter assay
[11] = Clearance in rat at 10 mg/kg, po daily for 3 days measured on day 3 post last dose; assay type: ADME, organism-based; details: in vivo

Sequence of Cytochrome P450 2C9 (P11712 whole entry): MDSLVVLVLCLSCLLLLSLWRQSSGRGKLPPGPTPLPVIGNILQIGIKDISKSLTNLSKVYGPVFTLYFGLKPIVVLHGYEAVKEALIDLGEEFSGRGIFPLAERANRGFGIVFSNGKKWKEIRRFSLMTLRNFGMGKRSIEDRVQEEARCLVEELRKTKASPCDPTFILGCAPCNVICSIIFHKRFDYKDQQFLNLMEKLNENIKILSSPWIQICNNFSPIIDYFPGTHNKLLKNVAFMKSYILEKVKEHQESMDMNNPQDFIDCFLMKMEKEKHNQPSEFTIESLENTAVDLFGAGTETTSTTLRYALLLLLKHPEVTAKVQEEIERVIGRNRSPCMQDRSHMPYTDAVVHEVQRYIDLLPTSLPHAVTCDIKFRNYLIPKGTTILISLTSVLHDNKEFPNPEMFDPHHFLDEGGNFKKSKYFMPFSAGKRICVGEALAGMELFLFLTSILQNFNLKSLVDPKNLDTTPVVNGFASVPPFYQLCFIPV
Sequence of Cytochrome P450 2C19 (P33261 whole entry): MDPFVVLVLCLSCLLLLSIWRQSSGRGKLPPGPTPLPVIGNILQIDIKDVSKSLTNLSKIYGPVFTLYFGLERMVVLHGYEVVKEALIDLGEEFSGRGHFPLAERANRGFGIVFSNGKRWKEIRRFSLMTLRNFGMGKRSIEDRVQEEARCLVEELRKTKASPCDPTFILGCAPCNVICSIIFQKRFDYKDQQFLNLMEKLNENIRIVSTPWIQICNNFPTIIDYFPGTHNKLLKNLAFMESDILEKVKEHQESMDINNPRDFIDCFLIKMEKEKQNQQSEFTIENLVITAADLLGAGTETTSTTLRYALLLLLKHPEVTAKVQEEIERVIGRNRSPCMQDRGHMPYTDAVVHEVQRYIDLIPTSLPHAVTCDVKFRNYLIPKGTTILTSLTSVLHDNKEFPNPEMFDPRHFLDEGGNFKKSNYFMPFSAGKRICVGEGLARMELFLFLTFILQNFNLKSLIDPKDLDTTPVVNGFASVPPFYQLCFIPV

CC1=C(c2cccc(O)c2)[C@H](c2ccc(OCCN3CC(CF)C3)cc2)Oc2ccc(O)cc21
IC50 [1]: 0.0001 µM | Cmax [2]: 950 ng/mL | Activity [3]: Non-Toxic | inhibition [4]: inactive | Activity [5]: Active | IC50 [6]: > 10 µM | Activity [7]: inactive | AUC at 24 h [8]: 6900 ng·h/mL | IC50 [9]: 3.2 µM | inhibition [10]: inactive | CL/F [11]: > 60 mL/min/kg
